The values below come from ChEMBL document CHEMBL1141869.

Test [1] deals with NAD-dependent histone deacetylase SIR2 (Saccharomyces cerevisiae S288c) (UniProt P06700). The test is described as follows: Inhibitory activity against recombinant yeast Sir2 at 100 uM. An outline of the steps:
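Purified His-tagged recombinant yeast Sir2p (3 μg) was incubated 60 min at 30 °C with 250 μM acetylated histone substrate, 1 mM DTT, 200 μM NAD⁺ and inhibitor at 0, 20, 75, 100, 150 or 300 μM. Deacetylation was detected fluorometrically after developer treatment (ex 360/em 450 nm). Values are means of at least three separate experiments.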

For test [2], the target named is T1, NAD-dependent protein deacetylase sirtuin-2 (Homo sapiens) (UniProt Q8IXJ6).
T1 sequence (whole entry): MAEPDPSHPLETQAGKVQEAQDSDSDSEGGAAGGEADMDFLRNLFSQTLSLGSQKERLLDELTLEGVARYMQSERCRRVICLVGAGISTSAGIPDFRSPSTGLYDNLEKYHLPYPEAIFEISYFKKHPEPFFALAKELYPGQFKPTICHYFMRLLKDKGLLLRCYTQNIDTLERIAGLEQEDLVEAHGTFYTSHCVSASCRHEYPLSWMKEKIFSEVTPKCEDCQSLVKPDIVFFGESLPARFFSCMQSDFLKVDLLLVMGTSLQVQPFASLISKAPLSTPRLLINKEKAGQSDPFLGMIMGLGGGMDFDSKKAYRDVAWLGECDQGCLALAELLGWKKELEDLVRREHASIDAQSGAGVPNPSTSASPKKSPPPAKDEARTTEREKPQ
The experiment in a line: Inhibitory activity against human SIRT2 at 100 uM. An outline of the steps:
(§1)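 His-tagged recombinant human SIRT1 or SIRT2 (1 μg), purified, run in a fluorogenic deacetylase assay with 250 μM acetylated histone substrate, 1 mM DTT and 200 μM NAD⁺ for 60 min at 37 °C. Inhibitor was tested at 0, 20, 75, 100, 150 or 300 μM. Developer was added and fluorescence read at ex 360/em 450 nm. Values are the mean of at least three separate experiments.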

In test [3] the target is T2, NAD-dependent protein deacetylase sirtuin-1 (Homo sapiens) (UniProt Q96EB6).
T2 sequence (whole entry): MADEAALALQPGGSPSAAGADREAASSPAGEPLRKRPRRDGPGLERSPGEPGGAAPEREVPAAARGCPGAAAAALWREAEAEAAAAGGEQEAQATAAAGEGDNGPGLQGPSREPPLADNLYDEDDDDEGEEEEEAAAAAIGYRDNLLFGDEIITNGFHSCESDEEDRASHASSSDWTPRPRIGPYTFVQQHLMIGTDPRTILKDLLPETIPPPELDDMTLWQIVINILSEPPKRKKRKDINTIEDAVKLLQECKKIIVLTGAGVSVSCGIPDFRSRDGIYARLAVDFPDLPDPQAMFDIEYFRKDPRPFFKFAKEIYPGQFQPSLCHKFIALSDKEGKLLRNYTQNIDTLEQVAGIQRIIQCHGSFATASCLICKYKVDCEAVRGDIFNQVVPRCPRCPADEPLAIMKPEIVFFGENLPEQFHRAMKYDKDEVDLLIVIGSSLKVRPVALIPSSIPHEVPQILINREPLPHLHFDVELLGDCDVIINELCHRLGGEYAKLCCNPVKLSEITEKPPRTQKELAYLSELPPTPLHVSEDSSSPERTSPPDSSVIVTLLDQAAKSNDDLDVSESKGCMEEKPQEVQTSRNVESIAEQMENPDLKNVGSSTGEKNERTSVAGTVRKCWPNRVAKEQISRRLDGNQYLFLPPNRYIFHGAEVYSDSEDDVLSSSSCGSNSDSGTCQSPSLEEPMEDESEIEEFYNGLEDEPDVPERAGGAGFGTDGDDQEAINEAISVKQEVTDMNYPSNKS
The experiment in a line: Inhibitory activity against human SIRT1 at 100 uM. Summed up:
as §1

The source made the active and inactive calls. The calls are words filed in the database; no cut-off is given here.

One may read the inhibition as the share of the control response that was lost under treatment.

Sequence of NAD-dependent histone deacetylase SIR2 (Saccharomyces cerevisiae S288c) (P06700 whole entry): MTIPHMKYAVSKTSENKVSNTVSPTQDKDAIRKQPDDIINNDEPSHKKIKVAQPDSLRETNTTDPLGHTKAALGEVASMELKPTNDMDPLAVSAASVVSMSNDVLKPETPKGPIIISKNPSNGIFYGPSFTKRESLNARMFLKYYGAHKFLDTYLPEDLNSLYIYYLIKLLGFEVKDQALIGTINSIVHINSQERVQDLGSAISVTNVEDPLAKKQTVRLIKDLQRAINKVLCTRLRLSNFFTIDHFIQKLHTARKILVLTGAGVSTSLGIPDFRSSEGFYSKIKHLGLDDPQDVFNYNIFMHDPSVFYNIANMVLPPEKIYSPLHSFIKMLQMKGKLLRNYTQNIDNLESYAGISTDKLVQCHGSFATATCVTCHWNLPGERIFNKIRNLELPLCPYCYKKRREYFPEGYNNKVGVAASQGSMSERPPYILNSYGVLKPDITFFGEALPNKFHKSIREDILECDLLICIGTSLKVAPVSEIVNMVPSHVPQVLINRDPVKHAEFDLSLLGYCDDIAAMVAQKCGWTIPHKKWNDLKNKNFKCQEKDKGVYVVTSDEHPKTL

With `C[C@@H](NC(=O)c1ccccc1/N=C/c1c(O)ccc2ccccc12)c1ccccc1`, the values for the inhibition in test [1], in test [2] and in test [3] were 55.5%, 72.2% and 61.8%, respectively.
`CCOC(=O)c1ccccc1/N=C/c1c(O)ccc2ccccc12`: the values for the inhibition in test [1] and in test [3] were 20% and 9%, respectively.
Turning to `CC(NC(=O)c1ccccc1/N=C/c1c(O)ccc2ccccc12)c1ccccc1` (stereo not given), the inhibition worked out at 65.6% in test [1], 71% in test [2] and 44.5% in test [3].
Turning to `N#Cc1ccccc1/N=C/c1c(O)ccc2ccccc12`, the inhibition in test [1] was 15%; in test [3], 20%.
As to `CC(NC(=O)c1cccc(/N=C/c2c(O)ccc3ccccc23)c1)c1ccccc1` (stereo not given), the inhibition was found to be 53.9% in test [1], 79.2% in test [2] and 63% in test [3].
Take `C[C@H](NC(=O)c1ccccc1/N=C/c1c(O)ccc2ccccc12)c1ccccc1`: the inhibition is 57% in test [1], 73.5% in test [2] and 60.2% in test [3].
The like results for `CC(NC(=O)c1ccc(/N=C/c2c(O)ccc3ccccc23)cc1)c1ccccc1` (stereo not given) were, in that order, 59.8%, 80.2% and 82.6%.
`CC(NC(=O)c1ccccc1/N=C/c1cccc2ccccc12)c1ccccc1` (stereo not given): the results for the inhibition in test [1] and in test [3] were 10% and 33%, respectively.
`NC(=O)c1ccccc1/N=C/c1c(O)ccc2ccccc12`: the inhibition entry in test [1] and in test [3] was “inactive” each time.
Take `O=C(O)c1ccccc1/N=C/c1c(O)ccc2ccccc12`: the inhibition was 5% in test [1] and 26% in test [3].
